Calls of active or inactive are those of the source. The rule behind the calls is not given here.
What was measured:
Adenosine receptor A2a [1] = target: T1, Adenosine receptor A2a (Homo sapiens, UniProt P29274); test: Displacement of [3H]CGS 21680 from adenosine A2A receptor in lamb striatum membrane after 2 hrs; format: cell membranes, Ovis aries; conditions: target entry is the homologue from another species
How it was run: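 Lamb striatal membranes (0.5 mg protein/mL), 22 °C, 50 mM Tris-HCl pH 7.4, with increasing ergopeptide concentrations. Conditions per receptor: D1 1.2 nM [3H]SCH 23390, 1 mM dopamine nonspecific. D2 0.9 nM [3H]YM 09151-2, 100 µM raclopride nonspecific. A1 2.2 nM [3H]R-PIA, 10 mM MgCl2, 0.2 U/mL ADA, 50 µM R-PIA nonspecific. A2A 20.1 nM [3H]CGS 21680, 10 mM MgCl2, 2 U/mL ADA, 1 mM CGS 21680 nonspecific. Filtration, scintillation counting. KD by nonlinear one- or two-site fit. Three to six determinations.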

[2] = target: D(1A) dopamine receptor (Homo sapiens) (UniProt P21728); test: Displacement of [3H]SCH 23390 from dopamine D1 receptor in lamb striatum membrane at 50 uM after 1 hr; format: cell membranes; conditions: Ovis aries, target entry is the homologue from another species
D(1A) dopamine receptor (Homo sapiens), sequence (P21728 whole entry): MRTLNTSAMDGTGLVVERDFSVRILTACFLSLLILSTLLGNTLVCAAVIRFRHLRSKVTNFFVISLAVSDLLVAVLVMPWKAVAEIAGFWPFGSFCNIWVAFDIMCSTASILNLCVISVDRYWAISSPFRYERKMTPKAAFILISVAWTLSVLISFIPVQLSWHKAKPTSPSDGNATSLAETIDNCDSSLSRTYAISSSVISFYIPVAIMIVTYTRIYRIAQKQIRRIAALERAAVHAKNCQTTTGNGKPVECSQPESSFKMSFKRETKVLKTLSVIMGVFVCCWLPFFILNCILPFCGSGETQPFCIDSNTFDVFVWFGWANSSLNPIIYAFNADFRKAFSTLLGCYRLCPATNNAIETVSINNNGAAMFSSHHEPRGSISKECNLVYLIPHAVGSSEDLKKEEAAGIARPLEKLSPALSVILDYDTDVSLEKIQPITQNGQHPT
How it was run: (§1)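 Single-concentration screen at 50 µM ergopeptide on lamb striatal membranes (0.5 mg protein/mL), 22 °C, 50 mM Tris-HCl pH 7.4. Radioligands: [3H]SCH 23390 1.2 nM (D1), [3H]YM 09151-2 0.9 nM (D2), [3H]R-PIA 2.2 nM (A1, with MgCl2 and ADA), [3H]CGS 21680 20.1 nM (A2A, with MgCl2 and ADA). Specific binding displaced, after filtration and scintillation counting.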

[3] = target: D(2) dopamine receptor (Homo sapiens) (UniProt P14416); test: Displacement of [3H]YM 09151-2 from dopamine D2 receptor in lamb striatum membrane at 50 uM after 2 hrs; format: cell membranes; conditions: Ovis aries, target entry is the homologue from another species; how it was run: as §1
D(2) dopamine receptor (Homo sapiens), sequence (P14416 whole entry): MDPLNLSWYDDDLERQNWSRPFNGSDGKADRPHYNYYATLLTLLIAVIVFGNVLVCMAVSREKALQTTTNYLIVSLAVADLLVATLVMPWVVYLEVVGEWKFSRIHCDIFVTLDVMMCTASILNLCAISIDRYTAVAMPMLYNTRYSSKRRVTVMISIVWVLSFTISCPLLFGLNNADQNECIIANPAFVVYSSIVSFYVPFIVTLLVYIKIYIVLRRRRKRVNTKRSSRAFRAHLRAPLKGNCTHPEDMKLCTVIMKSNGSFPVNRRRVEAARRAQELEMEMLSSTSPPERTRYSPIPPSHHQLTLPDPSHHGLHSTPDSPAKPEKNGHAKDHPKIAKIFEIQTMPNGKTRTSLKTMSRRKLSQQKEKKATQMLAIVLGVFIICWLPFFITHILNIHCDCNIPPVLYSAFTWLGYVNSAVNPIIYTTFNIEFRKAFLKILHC

[4] = target: T2, Adenosine receptor A1 (Homo sapiens) (UniProt P30542); test: Displacement of [3H]R-PIA from adenosine A1 receptor in lamb striatum membrane at 50 uM after 1 hr; format: cell membranes; conditions: Ovis aries, target entry is the homologue from another species; how it was run: as §1
T2 sequence (whole entry): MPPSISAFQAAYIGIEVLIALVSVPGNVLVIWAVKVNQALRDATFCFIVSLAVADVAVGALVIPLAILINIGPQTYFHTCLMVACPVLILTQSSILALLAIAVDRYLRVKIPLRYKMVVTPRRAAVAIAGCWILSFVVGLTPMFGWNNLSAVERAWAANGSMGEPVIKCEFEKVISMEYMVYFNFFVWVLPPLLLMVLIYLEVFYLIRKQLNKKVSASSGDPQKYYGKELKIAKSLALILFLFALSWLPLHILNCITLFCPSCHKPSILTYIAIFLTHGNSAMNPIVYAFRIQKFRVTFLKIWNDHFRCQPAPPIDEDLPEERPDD

Adenosine receptor A2a [5] = target: T1, Adenosine receptor A2a; test: Displacement of [3H]CGS 21680 from adenosine A2A receptor in lamb striatum membrane at 50 uM after 2 hrs; format: cell membranes; conditions: Ovis aries, target entry is the homologue from another species; how it was run: as §1
Adenosine receptor A2a [6] = target: T1, Adenosine receptor A2a; test: Antagonist activity at adenosine A2A receptor in SH-SY5Y cells assessed as CGS-induced intracellular cAMP production at 50 uM; format: functional, cell-based
How it was run: (§2)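 SH-SY5Y neuroblastoma cells, endogenous A2AR, stably carrying human D2LR. Serum-starved 12-16 h, in HBSS with 50 µM zardaverine for 10 min, then 50 µM ergopeptide, alone or with the A2AR agonist CGS. 35 min total incubation. cAMP by competitive enzyme immunoassay. Three to six determinations, Student's t test.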

[7] = target: T2, Adenosine receptor A1 (Homo sapiens); test: Agonist activity at adenosine A1 receptor transfected in mouse L(tk-) cells assessed as decrease in forskolin-induced cAMP levels; format: functional, cell-based
How it was run: (§3)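 Mouse Ltk- fibroblasts cotransfected with human A1R and D1R, preincubated 5-10 min at 22 °C with 50 µM SCH to block D1R. Then 50 µM zardaverine, 10 µM forskolin, and 50 µM ergopeptide, with or without 20 nM R-PIA or 50 µM DPCPX. 35 min total. cAMP by enzyme immunoassay. Three to six determinations.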

[8] = target: T2, Adenosine receptor A1 (Homo sapiens); test: Antagonist activity at adenosine A1 receptor transfected in mouse L(tk-) cells assessed as inhibition of R-PIA-induced decrease in forskolin-induced cAMP levels; format: functional, cell-based; how it was run: as §3
Adenosine receptor A2a [9] = target: T1, Adenosine receptor A2a; test: Agonist activity at adenosine A2A receptor in SH-SY5Y cells assessed as CGS-induced intracellular cAMP production at 50 uM; format: functional, cell-based; how it was run: as §2
[10] = target: D(2) dopamine receptor (Homo sapiens) (UniProt P14416); test: Antagonist activity at dopamine D2 receptor in SH-SY5Y cells assessed as effect on forskolin-activated intracellular cAMP production at 50 uM; format: functional, cell-based
How it was run: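 SH-SY5Y cells expressing human D2LR, preincubated 5-10 min at 22 °C with 5 µM ZM to block A2AR. Then 50 µM zardaverine, 10 µM forskolin, and 50 µM ergopeptide, with or without 150 nM quinpirole or 50 µM raclopride. 35 min total. cAMP by enzyme immunoassay. Three to six determinations, t test.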

[11] = target: D(1A) dopamine receptor (Homo sapiens) (UniProt P21728); test: Agonist activity at dopamine D1 receptor transfected in mouse L(tk-) cells assessed as stimulation of cAMP levels; format: functional, cell-based
How it was run: (§4)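 Mouse Ltk- fibroblasts cotransfected with human A1R and D1R, serum-starved 12-16 h. In HBSS with 50 µM zardaverine, then 50 µM ergopeptide, with or without 20 nM SKF or 50 µM SCH. 35 min total incubation. cAMP by competitive enzyme immunoassay. Three to six determinations, t test.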

[12] = target: D(1A) dopamine receptor (Homo sapiens) (UniProt P21728); test: Antagonist activity at dopamine D1 receptor transfected in mouse L(tk-) cells assessed as inhibition of SKF-induced stimulation of forskolin-induced cAMP levels; format: functional, cell-based; how it was run: as §4

T1 sequence (P29274 whole entry): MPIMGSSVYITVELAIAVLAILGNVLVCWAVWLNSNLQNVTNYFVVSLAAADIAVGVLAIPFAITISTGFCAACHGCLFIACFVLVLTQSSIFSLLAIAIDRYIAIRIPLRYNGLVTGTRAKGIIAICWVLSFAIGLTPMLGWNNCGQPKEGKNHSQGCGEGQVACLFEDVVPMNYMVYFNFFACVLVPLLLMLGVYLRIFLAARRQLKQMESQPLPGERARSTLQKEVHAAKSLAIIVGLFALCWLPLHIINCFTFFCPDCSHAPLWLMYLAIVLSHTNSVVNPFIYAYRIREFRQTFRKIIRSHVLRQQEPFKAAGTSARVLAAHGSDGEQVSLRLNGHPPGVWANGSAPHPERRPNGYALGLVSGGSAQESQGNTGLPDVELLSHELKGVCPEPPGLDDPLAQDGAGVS

With `CC(C)[C@H](NC(=O)[C@@H]1C=C2c3cccc4[nH]cc(c34)C[C@H]2N(C)C1)C(=O)N[C@@H](CCC1CCCCC1)C(=O)N1CCCC(C(N)=O)C1` (some centres not stated) the Kd (Adenosine receptor A2a [1]) was 50 µM, the Activity [2] was less than 40% and the Activity [3] was less than 40%. For the same molecule, the Activity [4] was less than 40%, the Activity (Adenosine receptor A2a [5]) was less than 40% and the Activity (Adenosine receptor A2a [6]) was “Active”. For the same molecule, the Activity [7] was “inactive”, the Activity [8] was “Active” and the Activity (Adenosine receptor A2a [9]) was “inactive”. The Activity [10] was “Active”, the Activity [11] was “Active” and the Activity [12] was “inactive”.

Reference: ChEMBL document CHEMBL1145382, “Novel ergopeptides as dual ligands for adenosine and dopamine receptors” (J Med Chem, 2007)
